In paper PMC4109633 (Drug Design, Development and Therapy, 2014):
Marks after values point to notes of the source that are not given here.

How the values were obtained:
Type in all cases: cell-based
[1] = system: Salmonella typhimurium TA1535; assay: Ames Salmonella/microsomal mutagenicity assay; settings: presence of S9 mix, spontaneous 67.0±6.1
[2] = system: Salmonella typhimurium TA1535; assay: Cytotoxicity in liquid medium; settings: mean ± SEM
Procedure, shortened: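 TA1535 was grown in broth microdilution with test compound at 25, 50 or 100 µM. Viability was expressed as % of untreated control (mean ± SEM), triplicate.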

[3] = system: Salmonella typhimurium TA1535; assay: Antimutagenicity assay against sodium azide; settings: for NaN3 mutagenicity (revertant colonies/plate; mean ± SEM): NaN3 2 μg/plate, spontaneous 29.3±5.3; for Mutant frequency (sodium azide): mutant colonies/viable colonies
Procedure, shortened: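 TA1535 was exposed to test compound at 10 or 20 µM with NaN₃ (2 µg/plate) in two schemes. In pre-exposure, compound and bacteria were shaken 30 min at 37°C before mutagen was added. In co-exposure, bacteria, mutagen and compound were incubated together 30 min at 37°C. Cells were then plated on minimal glucose agar, and revertants counted at 48 h, in triplicate. Mutant frequency = mutant colonies/viable colonies.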

[4] = system: Salmonella typhimurium TA1535; assay: Antimutagenicity assay against benzo[a]pyrene with S9 mix; settings: for B[a]P mutagenicity (revertant colonies/plate; mean ± SEM): B[a]P 20 μM + S9 mix, spontaneous 105.0±13.1; for Mutant frequency (benzo[a]pyrene): mutant colonies/viable colonies

SMILES	Fluoroarylbichalcophene mutagenicity (revertant colonies/plate; mean ± SEM) ([1]; 10 μM)	Fluoroarylbichalcophene mutagenicity (revertant colonies/plate; mean ± SEM) ([1]; 20 μM)	Viability at fluoroarylbichalcophene concentrations (% of control) ([2]; 25 μM)	Viability at fluoroarylbichalcophene concentrations (% of control) ([2]; 50 μM)	Viability at fluoroarylbichalcophene concentrations (% of control) ([2]; 100 μM)	NaN3 mutagenicity (revertant colonies/plate; mean ± SEM) ([3]; co-exposure, 10 μM)	NaN3 mutagenicity (revertant colonies/plate; mean ± SEM) ([3]; co-exposure, 20 μM)	Mutant frequency (sodium azide) ([3]; co-exposure, 20 μM)	NaN3 mutagenicity (revertant colonies/plate; mean ± SEM) ([3]; pre-exposure, 10 μM)	Mutant frequency (sodium azide) ([3]; pre-exposure, 10 μM)	NaN3 mutagenicity (revertant colonies/plate; mean ± SEM) ([3]; pre-exposure, 20 μM)	Mutant frequency (sodium azide) ([3]; pre-exposure, 20 μM)	B[a]P mutagenicity (revertant colonies/plate; mean ± SEM) ([4]; co-exposure, 10 μM)	Mutant frequency (benzo[a]pyrene) ([4]; co-exposure, 10 μM)	B[a]P mutagenicity (revertant colonies/plate; mean ± SEM) ([4]; co-exposure, 20 μM)	Mutant frequency (benzo[a]pyrene) ([4]; co-exposure, 20 μM)	B[a]P mutagenicity (revertant colonies/plate; mean ± SEM) ([4]; pre-exposure, 10 μM)	Mutant frequency (benzo[a]pyrene) ([4]; pre-exposure, 10 μM)	B[a]P mutagenicity (revertant colonies/plate; mean ± SEM) ([4]; pre-exposure, 20 μM)	Mutant frequency (benzo[a]pyrene) ([4]; pre-exposure, 20 μM)	also measured
N#Cc1ccc(-c2ccc(-c3ccco3)o2)c(F)c1 [Compound 4a, 4-(2,2′-Bifuran-5-yl)-3-fluorobenzonitrile]	63.3±5.5 revertant colonies/plate	69.7±7.0 revertant colonies/plate	100.0±8.5 % of control	66.3±5.6 ^a % of control	45.7±3.5 ^a % of control	75.0±2.3 revertant colonies/plate	34.3±4.9 revertant colonies/plate	0.69	47.7±6.5 revertant colonies/plate	0.99	26.0±5.5 revertant colonies/plate	0.52	270.0±19.0 revertant colonies/plate	4.08	268.0±16.6 revertant colonies/plate	4.14	267.0±11.0 revertant colonies/plate	4.04	267.7±13.0 revertant colonies/plate	4.14	
Cl.N=C(N)c1ccc(-c2ccc(-c3cccs3)o2)c(F)c1 [Compound 5c, 3-Fluoro-4-(5-(thiophen-2-yl)furan-2-yl)benzamidine hydrochloride salt]	70.0±5.9 revertant colonies/plate	66.0±3.5 revertant colonies/plate	71.3±6.4 % of control	58.7±4.2 ^a % of control	28.7±3.0 ^a % of control	25.7±1.8 revertant colonies/plate	24.0±3.0 revertant colonies/plate	0.47	102.0±7.2 revertant colonies/plate	1.91	33.3±8.7 revertant colonies/plate	0.65	110.7±10.5 revertant colonies/plate		111.0±10.2 revertant colonies/plate		148.7±9.8 revertant colonies/plate	2.23	124.0±5.3 revertant colonies/plate	2.02	Mutant frequency (sodium azide) ([3]; co-exposure, 10 μM): 0.48; Antimutagenic potential against NaN3 ([3]; pre-exposure, only at 20 μM): strong (40% or more reduction means strong antimutagenic activity)
N#Cc1ccc(-c2ccc(-c3cccs3)o2)c(F)c1 [Compound 4c, 3-Fluoro-4-(5-(thiophen-2-yl)furan-2-yl)benzonitrile]	65.3±5.4 revertant colonies/plate	68.7±5.5 revertant colonies/plate	104.7±11.6 % of control	61.0±7.0 ^a % of control	2.7±0.4 ^a % of control	44.7±6.0 revertant colonies/plate	40.0±5.0 revertant colonies/plate	0.78	51.0±6.6 revertant colonies/plate	0.93	53.7±9.3 revertant colonies/plate		279.3±19.5 revertant colonies/plate	4.43	269.3±9.0 revertant colonies/plate	4.41	177.0±11.3 revertant colonies/plate	2.81	153.7±7.0 revertant colonies/plate	2.52	Mutant frequency (sodium azide) ([3]; co-exposure, 10 μM): 0.81; Antimutagenic potential against B[a]P ([4]; co-exposure, low concentration investigated): no significant activity
